High-throughput results from PubChem.
Compounds with a hit are over-represented: about 2.9% of the library has one in this group of screens.
HCV core dimer = blocks dimerization of HCV core protein | inhibition, % at 5 µM | 300,000 tested, 0.33% active | AID 1899 | TR-FRET GST/Flag-core106 dimerization, 1536-well;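 active means inhibition above the mean of all tested compounds plus 3 SD, set per screening campaign, cut at about 45% in these data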
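Material: GST/Flag-tagged HCV core106 proteins. Incubation: 4 h, 22.5 °C incubation. Read-out basis: inhibition (%) from 671 over 617 nm ratio. Measured by: TR-FRET, excitation 340 nm, emission 617 and 671 nm.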
APOBEC3G inh = APOBEC3G (human) deaminase inhibition. recombinant A3G, ssDNA deamination FAM/TAMRA fluorescence. 330,000 tested, 0.28% active. AID 493012. inhibition, % at 20 µM. Q9HC16;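 active means inhibition of at least 40% at 20 µM, with no more than 30% in the related APOBEC3A deaminase screen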;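 further: plate controls were DMSO wells with A3G for no effect and wells lacking A3G enzyme for full effect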
Target sequence (Q9HC16 whole entry, looked up): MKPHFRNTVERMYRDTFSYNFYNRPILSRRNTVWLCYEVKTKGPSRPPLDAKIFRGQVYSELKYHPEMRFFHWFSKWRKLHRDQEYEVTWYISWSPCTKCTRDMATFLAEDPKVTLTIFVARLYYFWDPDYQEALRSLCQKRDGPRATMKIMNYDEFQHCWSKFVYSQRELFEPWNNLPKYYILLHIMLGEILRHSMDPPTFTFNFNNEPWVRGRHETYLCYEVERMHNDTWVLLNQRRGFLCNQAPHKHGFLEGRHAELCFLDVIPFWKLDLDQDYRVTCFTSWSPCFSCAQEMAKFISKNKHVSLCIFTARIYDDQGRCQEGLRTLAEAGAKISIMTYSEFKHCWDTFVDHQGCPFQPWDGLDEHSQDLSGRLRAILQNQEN
ABHD5 PLIN5 PPI = blocks binding of human ABHD5 to perilipin-5; 360,000 tested, 0.78% active; inhibition, % at 4 µM; Q00G26+Q8WTS1; Split G. princeps luciferase complementation, luminescence, 4 h;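 active means inhibition above the mean inhibition across every tested compound plus 3 SD, cut at about 22% in these data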;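 further: 0% = DMSO only wells and the 100% control is not disclosed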
NS3 helicase inh = blocks Hepatitis C virus NS3 helicase unwinding. NS3 helicase DNA unwinding, Cy5 molecular beacon fluorescence. inhibition, % at 10.9 µM. 290,000 tested, 0.56% active;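 active means inhibition above the mean of all tested compounds plus 3 SD, set per campaign, cut at about 35% in these data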;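 further: 0% = DMSO wells and 100% = thioflavine S control wells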
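Assay system – hepatitis C virus NS3 helicase domain fragment enzyme · Buffer or medium – MOPS pH 6.5, MgCl2, DTT, Tween20, BSA · Reagent – Cy5/quencher beacon DNA duplex and ATP to start · Compound – single 10.9 µM dose · Timing – 1 h at 25 °C · Technique – Cy5 beacon fluorescence read at start and 1 h · Measure – % inhibition of unwinding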
A3A deaminase = inhibitors of human APOBEC3A DNA deaminase; P31941; inhibition, % at 20 µM; AID 493011; 330,000 tested, 0.41% active; recombinant A3A, FAM/TAMRA ssDNA deamination fluorescence;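 active means at least 40% inhibition at 20 µM here, with at most 30% in a related deaminase screen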;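 further: plate controls were A3A with DMSO for no effect and wells lacking A3A enzyme for full effect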
Target sequence (P31941 whole entry, looked up): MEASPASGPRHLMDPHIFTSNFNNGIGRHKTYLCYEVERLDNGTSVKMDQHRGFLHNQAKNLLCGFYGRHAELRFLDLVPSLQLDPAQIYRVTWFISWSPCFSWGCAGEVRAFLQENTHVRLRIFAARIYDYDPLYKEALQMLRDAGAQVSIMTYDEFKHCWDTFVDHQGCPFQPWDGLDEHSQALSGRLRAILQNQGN
PRMT1 inh = PRMT1 (human) inhibition, primary screen; recombinant PRMT1, activity-based probe fluorescence polarization; inhibition, % at 2.79 µM; 370,000 tested, 1.3% active; AID 652257;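 active means inhibition above about 21% made by adding two undisclosed values, limit read from the data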
ABHD5-PLIN5 conf = ABHD5-PLIN5 interaction inhibition, confirmed; shares compounds with ABHD5 PLIN5 PPI; biochemical ABHD5-PLIN5 interaction, luminescence; inhibition, % at 4 µM; 2,200 tested, 67% active; in the data active means inhibition above about 23%;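 further: 0% = DMSO vehicle wells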
HNF4 split-luc = counter-screen for ABHD5-PLIN5 inhibitors: HNF4 split-luciferase | HNF4 dimerization, luminescence, biochemical | 2,200 tested, 77% active | shares compounds with ABHD5 PLIN5 PPI | inhibition, % at 4 µM;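 active means mean inhibition across replicate wells exceeding the computed hit threshold, cut at about 13% in these data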;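 further: light from luciferase halves that rejoin when HNF4 fusion proteins dimerize; 0% = DMSO only wells and the 100% control is not given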
* hit, by the source's call; / = no result shown.

SMILES	HCV core dimer	APOBEC3G inh	ABHD5 PLIN5 PPI	NS3 helicase inh	A3A deaminase	PRMT1 inh	ABHD5-PLIN5 conf	HNF4 split-luc
O=C(c1cc(N2C(=O)C3C4CCC(C4)C3C2=O)ccc1Cl)N1CCN(c2ccc(F)cc2)CC1 (centres undefined)	-4	-3	-5	10	-2	1	/	/
CN(C)c1ccc(/C=C/c2ccc3ccccc3[n+]2C)cc1	-71	21	29*	-3	27	1	23*	30*
Cc1nnc(NC(=O)CSc2nnc(Cc3cccn3C)n2CCc2ccccc2)s1	1	-8	4	17	-6	4	/	/
O=C(/C=C/c1cc(Br)ccc1O)c1ccco1	3	6	82*	12	-12	3	98*	97*
O=C(CCCn1cc([N+](=O)[O-])cn1)NC1CCCCCC1	0	-6	99*	5	4	-3	-5	5
O=[N+]([O-])c1ccc(-[n+]2ccc3ccccc3c2)c([N+](=O)[O-])c1	10	-6	29*	/	-3	5	62*	58*
Cc1cc(=O)oc2c3c(cc(OCC(=O)NC(C)C)c12)OC(C)(C)CC3	/	/	-3	-1	/	0	/	/
O=C1OC(/C(=C\Nc2ccccc2)[N+](=O)[O-])c2ccccc21 (centres undefined)	4	-4	42*	-8	-2	6	7	26*
O=C(/C=C/c1ccccc1[N+](=O)[O-])c1ccccc1Br	5	-5	82*	-7	-2	3	98*	98*
Cc1cc(-c2ccc(C(C)C)c(S(=O)(=O)N3CC(=O)Nc4ccccc43)c2)on1	10	-2	-8	-13	2	3	/	/
COc1ccccc1N1CCNC(C)C1=O (centres undefined)	3	-3	57*	-2	-4	-1	7	15*
OC(Cc1ccccc1Br)c1ncc(-c2cccc(C(F)(F)F)c2)[nH]1 (centres undefined)	/	/	-13	/	/	-2	/	/
COc1cc(C=NNc2ccc(S(=O)(=O)Nc3ccccc3C(=O)O)cc2[N+](=O)[O-])ccc1O	/	-5	0	/	-3	1	/	/
COc1ccc(C(=O)C(CN2CCOCC2)c2ccccc2)cc1F (centres undefined)	/	/	24*	-8	/	9	9	63*
O=c1oc2ccccc2nc1/C=C(O)/C=C/c1ccc(F)cc1	0	-3	13	31	-5	5	/	/
Cc1ccc(N2C(=O)[C@@H]3[C@H](C2=O)[C@H]2C=CC=NN2[C@@H]3C(=O)Nc2ccccc2)cc1	10	15	6	16	-3	2	/	/
Cc1ccc(-c2cc(C(=O)NCC(c3ccccc3)N(C)C)c3ccccc3n2)o1 (centres undefined)	/	3	8	/	4	1	/	/
COc1ccc(N=C2NC(=O)/C(=C/c3ccco3)S2)cc1	-1	-4	6	25	-2	6	/	/
CCCCOCCCNC(=O)C[C@@H]1C[C@@]2(C(=O)OC)CC(C)(C)CC=C2N(Cc2ccc3c(c2)OCO3)C1=O	/	/	10	/	/	0	/	/
COc1ccc(N/N=C(\C#N)C(=N)SCc2ccccc2)cc1	/	/	39*	0	/	9	38*	37*
COc1ccc(S(=O)(=O)Nc2ccc3c(c2)C(=O)N([C@H](C)CO)C[C@H](C)[C@@H](CN(C)S(=O)(=O)c2cn(C)cn2)OCCCC[C@H](C)O3)cc1	/	/	-2	/	/	-3	/	/
Cc1ccsc1C(=O)N1CCC1(C)C(=O)NS(=O)(=O)c1ccccc1 (centres undefined)	/	/	2	/	/	1	/	/
O=C(C[C@@H]1C[C@H]2c3cc(NC(=O)Nc4ccccc4F)ccc3O[C@H]2[C@H](CO)O1)NCC(F)(F)F	/	/	-3	/	/	0	/	/
COc1cc(NC(=O)C/C(C)=N/NC(=O)c2cccs2)c(OC)cc1Cl	-4	-2	36*	3	-3	3	8	16*
CC1CC(O)C2C3(C)CCCC2(COC3=O)C12CCC1(CCOC1=O)O2 (centres undefined)	/	/	-5	/	/	-2	/	/
SMILES	HCV core dimer	APOBEC3G inh	ABHD5 PLIN5 PPI	NS3 helicase inh	A3A deaminase	PRMT1 inh	ABHD5-PLIN5 conf	HNF4 split-luc
CC(=C/C(=O)O)/C=C/c1ccco1	-9	-8	25*	-1	-7	0	10	17*
COc1ccccc1CCC(=O)NCCCn1ccc2ccccc21	-3	-6	-4	-11	-8	-1	/	/
COc1cc(CNc2ccc3c(c2)CCC3)cc(OC)c1O	0	-6	39*	-6	-1	15	57*	89*
O=C(O)CCCN1C(=O)/C(=C/c2cn(-c3ccccc3)nc2-c2cccs2)SC1=S	/	/	37*	20	/	0	7	9
CCN(CC)Cc1cc(Nc2c3ccccc3nc3c4ccccc4n(C)c23)cc(CN(CC)CC)c1O	/	/	27*	/	/	45*	44*	29*
O=C(NCc1ccc(F)cc1)c1cc(C2CCCCN2S(=O)(=O)c2cccc3cccnc23)on1 (centres undefined)	/	/	2	/	/	5	/	/
COc1ccc(/C=C2\CN(Cc3ccccc3)C/C(=C\c3ccc(OC)c(O)c3)C2=O)cc1O	12	-11	72*	-27	-1	-1	93*	86*
O=C(CSc1ccccn1)Nc1ccccc1F	-12	-7	6	2	-5	-3	/	/
C[C@H](CO)N1C[C@H](C)[C@H](CN(C)S(C)(=O)=O)OCc2cnnn2CCCC1=O	/	/	5	/	/	-1	/	/
CC1(C)CC(=O)C(C(C2=C(O)CC(C)(C)CC2=O)c2ccc(O)c([N+](=O)[O-])c2)=C(O)C1	1	1	24*	-1	19	11	73*	57*
COc1ccc(NC(=O)C(c2cccc3ccccc23)n2c(=O)c(-c3ccco3)nc3ccccc32)cc1 (centres undefined)	/	/	26*	/	/	1	23*	3
COc1ccc(C(=O)/C=C/c2ccccc2)c(OC)c1	-7	-6	26*	-14	-2	-8	42*	28*
COc1ccc(CCC(=O)Nc2c(-c3ccc(N(C)C)cc3)[nH][nH]c2=O)cc1	/	/	86*	/	/	6	22	79*
Fc1ccc(-c2nc3c4ccccc4ccn3c2Cc2ccsc2)cc1	/	/	-16	/	/	0	/	/
COC(=O)[C@]12C[C@H](CC(=O)N3CCSCC3)C(=O)N(Cc3ccc4c(c3)OCO4)C1=C[C@H](COCc1ccccc1)O[C@@H]2C	/	/	/	/	/	0	/	/
CC(C)(C)OC(=O)NCCc1nnc(S(=O)(=O)Cc2ccc(Cl)cc2Cl)o1	2	-3	26*	-7	-1	15	39*	74*
CCOc1cc(CNCCO)cc(Br)c1OCc1ccc(Cl)cc1	-17	3	25*	-87	2	-1	16	8
Cc1ccc(O)c(C=Nc2cc(C)ccc2O)c1	-13	3	-4	28	2	/	/	/
